This note sets out measurements from ChEMBL document CHEMBL1127618, “A novel nonpeptide HIV-1 protease inhibitor: elucidation of the binding mode and its application in the design of related analogs” (J Med Chem, 1994).

Some results are limits rather than exact numbers.

This test deals with Human immunodeficiency virus type 1 protease (Human immunodeficiency virus 1, UniProt Q72874). Kind of test: Inhibition of HIV-1 protease. In short, it runs like this:
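HIV-1 protease at 6.0 nM final added to inhibitor plus 40 μM undecapeptide substrate H-His-Lys-Ala-Arg-Val-Leu-(p-NO2)Phe-Glu-Ala-Nle-Ser-NH2, 1.0% DMSO, in 80 mM NaOAc, 160 mM NaCl, 1.0 mM EDTA, 1.0 mM DTT, 0.1% PEG 8000, pH 4.7, 37 °C. Inhibitor at […]. After 5 min, quenched with 2% TFA. Substrate and product resolved by reversed-phase HPLC (A220). % control from % conversion gives IC50.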
`O=c1oc2ccccc2c(O)c1CCCOCc1ccccc1` returned an IC50 of 38 µM. That is a double-digit micromolar value. Consider `O=c1oc2ccccc2c(O)c1CCCN(Cc1ccccc1)c1ccccc1`, for which the IC50 was found to be 13 µM. As for `O=c1c(CCCOc2cccc(CO)c2)c(O)oc2ccccc12`, the IC50 came to 2.3 µM.

Compound `O=c1oc2ccccc2c(O)c1CCCN(c1ccccc1)c1ccc(F)cc1` displayed an IC50 of 5.5 µM.

The compound `O=c1oc2ccccc2c(O)c1CCCOc1cccc(Cl)c1` yielded an IC50 of 1.4 µM.

Regarding `CCOC(=O)c1cccc(OCCCc2c(O)oc3ccccc3c2=O)c1`, inhibition was half-maximal at 1.4 µM (IC50).

Turning to `COc1ccc(CCCCc2c(O)oc3ccccc3c2=O)cc1`, the IC50 is > 100 µM. The value for `COc1ccccc1CCCCc1c(O)c2ccc(O)cc2oc1=O` was 0.52 µM; that for `O=c1oc2ccccc2c(O)c1CCCCc1ccccc1` was 110 µM. With `O=c1c(CCCO)c(O)oc2ccccc12` the figure was 86 µM; with `O=c1oc2ccccc2c(O)c1CCCCOc1ccccc1`, > 100 µM; with `O=c1oc2ccccc2c(O)c1CCCOc1ccccc1`, 2.3 µM. With `O=c1oc2ccccc2c(O)c1CCCOc1cccc([N+](=O)[O-])c1` the figure was 4 µM; with `O=c1oc2ccccc2c(O)c1CCCSc1ccccc1`, 26 µM; with `O=c1oc2ccccc2c(O)c1CCOc1ccccc1`, 53 µM.

For `O=c1[nH]c2ccccc2c(O)c1CCCOc1ccccc1`, the concentration for half-maximal inhibition (IC50) was > 200 µM. `O=c1oc2ccccc2c(O)c1SCCOc1ccccc1`: half-maximal inhibition (IC50) was put at 24 µM.

With `O=c1c(CC/C(=N/O)c2ccccc2)c(O)oc2ccccc12`, half-maximal inhibition (IC50) was put at 71 µM. Turning to `COc1ccccc1CCCCc1c(O)oc2ccccc2c1=O`, the IC50 came to 1.7 µM. As for `COc1ccccc1OCCCc1c(O)oc2ccccc2c1=O`, the concentration for half-maximal inhibition (IC50) was determined as 44 µM. This IC50 is about 26-fold higher than that of the compound before. `O=c1oc2ccccc2c(O)c1CCOCc1ccccc1` had an IC50 of 4 µM. The value for `COc1ccccc1CCCCc1c(O)oc2cc(OCc3ccccc3)ccc2c1=O` was > 100 µM.

Turning to `O=C(O)c1cccc(OCCCc2c(O)oc3ccccc3c2=O)c1`, the half-inhibitory concentration (IC50) is 7 µM. `N#Cc1cccc(OCCCc2c(O)c3ccccc3oc2=O)c1` gave an IC50 of 0.67 µM. Against the preceding compound, the IC50 is about 10-fold lower. With `O=c1oc2ccccc2c(O)c1CCCOC1CCCCC1` the figure was 32 µM. For the compound `O=C(CCc1c(O)c2ccccc2oc1=O)c1ccccc1`, the IC50 was determined as 90 µM. On to `NC(=O)c1cccc(OCCCc2c(O)oc3ccccc3c2=O)c1`, for which 3.9 µM corresponded to half-maximal inhibition (IC50). Consider `Nc1cccc(OCCCc2c(O)oc3ccccc3c2=O)c1`, for which the IC50 turned out to be 6.4 µM. On to `COc1ccc2c(O)c(CCCCc3ccccc3OC)c(=O)oc2c1`, for which the IC50 worked out at 3.3 µM. This IC50 lies about 1.9-fold lower than the previous one.

The term IC50 denotes the concentration needed to halve the response being measured. The low end stands for inhibition by little substance, the high end for a need for much substance.
